In ChEMBL document CHEMBL2380221, “Discovery of novel STAT3 small molecule inhibitors via in silico site-directed fragment-based drug design” (J Med Chem, 2013):
Active and inactive are the calls of the source. The calls are words filed in the database; no cut-off is given here.

Experiments:
U2OS = assay: Cytotoxicity against human U2OS cells assessed as cell viability by MTT assay; assay type: functional, cell-based
How it was run: (§1)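 RD2, RH30 and U2OS sarcoma cells were seeded at 3000 cells/well and incubated 24 h at 37 °C. Compounds were then added in triplicate at 0.1–10 or 0.1–20 μM in the presence of 10% FBS, from 20 mM DMSO stocks. IC50 was obtained by curve fitting.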

[1] = Cytotoxicity against human U87 cells assessed as cell viability after 72 hrs by MTT assay; assay type: functional, cell-based, U-87MG ATCC; settings: U-87 MG
MDA-MB-231 [2] = assay: Cytotoxicity against human MDA-MB-231 cells assessed as cell viability after 72 hrs by MTT assay; assay type: functional, cell-based; settings: MDA-MB-231, 72 h
PANC-1 = assay: Cytotoxicity against human PANC1 cells assessed as cell viability after 72 hrs by MTT assay; assay type: functional, cell-based; settings: PANC-1, 72 h
[3] = Cytotoxicity against human U373 cells assessed as cell viability after 72 hrs by MTT assay; assay type: functional, cell-based, U-373MG ATCC; settings: U373 MG
SK-BR-3 = assay: Cytotoxicity against human SKBR3 cells assessed as cell viability after 72 hrs by MTT assay; assay type: functional, cell-based; settings: SK-BR-3, 72 h
[4] = target: T1, Signal transducer and activator of transcription 1-alpha/beta (Homo sapiens) (UniProt P42224); assay: Inhibition of IFN-gamma-induced STAT1 Y701 phosphorylation in human DAOY cells at 1 to 5 uM incubated for 2 hrs prior to IFN-gamma induction measured after 30 mins by Western blot analysis; assay type: cell-based
T1 sequence (whole entry): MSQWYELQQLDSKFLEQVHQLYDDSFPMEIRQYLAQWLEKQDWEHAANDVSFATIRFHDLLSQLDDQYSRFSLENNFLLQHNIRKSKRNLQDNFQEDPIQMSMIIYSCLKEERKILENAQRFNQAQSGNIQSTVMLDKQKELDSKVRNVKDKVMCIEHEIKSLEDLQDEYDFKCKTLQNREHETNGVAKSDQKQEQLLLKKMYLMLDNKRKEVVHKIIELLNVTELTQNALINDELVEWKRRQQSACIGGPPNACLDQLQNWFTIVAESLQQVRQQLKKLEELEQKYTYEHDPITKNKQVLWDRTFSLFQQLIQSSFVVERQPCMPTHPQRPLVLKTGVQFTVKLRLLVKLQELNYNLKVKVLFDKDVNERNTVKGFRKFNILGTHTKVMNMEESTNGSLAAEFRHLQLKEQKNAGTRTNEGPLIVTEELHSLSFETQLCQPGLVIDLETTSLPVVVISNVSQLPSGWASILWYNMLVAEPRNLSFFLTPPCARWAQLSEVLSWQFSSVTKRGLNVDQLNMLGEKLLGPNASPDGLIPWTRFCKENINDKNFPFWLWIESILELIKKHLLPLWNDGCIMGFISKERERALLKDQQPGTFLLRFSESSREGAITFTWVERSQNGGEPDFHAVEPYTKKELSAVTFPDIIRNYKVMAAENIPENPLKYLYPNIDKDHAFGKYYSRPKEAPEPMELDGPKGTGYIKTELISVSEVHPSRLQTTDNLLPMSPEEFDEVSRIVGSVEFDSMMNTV
How it was run: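 DAOY cells were serum-starved overnight and left untreated or treated with 1–5 μM compound or DMSO for 2 h. They were then stimulated with IFN-γ at 50 ng/mL and harvested 30 min later. STAT1 phosphorylation was analyzed by Western blot from RIPA lysates, with ECL detection.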

[5] = target: Signal transducer and activator of transcription 3 (Homo sapiens) (UniProt P40763); assay: Inhibition of constitutive STAT3 Y705 phosphorylation in human EW8 cells assessed as appearance of cleaved caspase 3 at 0.5 to 1 uM after 8 hrs by Western blot analysis; assay type: cell-based
Signal transducer and activator of transcription 3 (Homo sapiens), sequence (P40763 whole entry): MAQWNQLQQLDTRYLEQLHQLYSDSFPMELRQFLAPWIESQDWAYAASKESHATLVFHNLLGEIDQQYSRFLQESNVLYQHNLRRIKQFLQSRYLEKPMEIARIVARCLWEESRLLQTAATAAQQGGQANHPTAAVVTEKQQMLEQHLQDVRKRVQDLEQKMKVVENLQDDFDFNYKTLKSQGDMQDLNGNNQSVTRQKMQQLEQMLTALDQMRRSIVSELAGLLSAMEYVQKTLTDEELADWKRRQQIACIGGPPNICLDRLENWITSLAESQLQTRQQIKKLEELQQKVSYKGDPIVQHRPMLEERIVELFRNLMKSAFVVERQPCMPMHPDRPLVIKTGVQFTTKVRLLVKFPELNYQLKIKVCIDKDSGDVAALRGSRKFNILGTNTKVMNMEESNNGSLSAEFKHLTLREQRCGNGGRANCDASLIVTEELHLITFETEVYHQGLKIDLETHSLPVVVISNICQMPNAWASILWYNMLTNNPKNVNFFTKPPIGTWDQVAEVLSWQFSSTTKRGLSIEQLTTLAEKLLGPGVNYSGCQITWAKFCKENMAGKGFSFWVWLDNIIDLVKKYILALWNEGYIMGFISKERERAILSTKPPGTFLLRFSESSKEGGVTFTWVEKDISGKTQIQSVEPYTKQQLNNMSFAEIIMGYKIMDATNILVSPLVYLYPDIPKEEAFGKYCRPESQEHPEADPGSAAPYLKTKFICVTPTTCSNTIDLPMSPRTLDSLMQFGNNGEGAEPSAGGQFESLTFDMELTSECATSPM
How it was run: (§2)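 EW8 Ewing's sarcoma cells were treated with 0.5–1 μM compound or DMSO for 8 h, in 10% FBS at 60–80% confluence. Whole-cell RIPA lysates were analyzed by SDS-PAGE and PVDF Western blot, with primary antibody 1:1,000, HRP secondary 1:10000 and ECL detection. Blots were probed for P-STAT3, total STAT3, phosphorylated ERK1/2 and cleaved caspase 3.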

MDA-MB-231 [6] = assay: Antitumor activity against human MDA-MB-231 cells xenografted in Harlan athymic nude mouse assessed as decrease in tumor size at 5 mg/kg, ip measured for 21 days; assay type: functional, organism-based; parameters: dose 5 mg/kg
How it was run: (§3)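 Female athymic nude mice, 6 weeks old, received 5 × 10^6 MDA-MB-231 cells subcutaneously in the flank. After tumors developed, they were split into two groups of eight tumors each: DMSO vehicle control, or 5 mg/kg IP. The drug was formulated in Cremaphor, DMSO and 5% dextrose. Tumor L and W were measured by caliper every other day. Volume = 0.5236 × L × W2. Treatment lasted 21 days.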

EW8 = assay: Effect on total STAT3 expression in human EW8 cells at 0.5 to 1 uM after 8 hrs by Western blot analysis; assay type: functional, cell-based; how it was run: as §2
[7] = Cytotoxicity against human RD2 cells assessed as cell viability by MTT assay; assay type: functional, cell-based; how it was run: as §1
[8] = target: Mitogen-activated protein kinase; ERK1/ERK2 (Homo sapiens) (UniProt P27361+P28482); assay: Inhibition of ERK1/2 phosphorylation in human EW8 cells at 0.5 to 1 uM after 8 hrs by Western blot analysis; assay type: cell-based; how it was run: as §2
Mitogen-activated protein kinase; ERK1/ERK2 (Homo sapiens), sequence (P27361 whole entry, looked up): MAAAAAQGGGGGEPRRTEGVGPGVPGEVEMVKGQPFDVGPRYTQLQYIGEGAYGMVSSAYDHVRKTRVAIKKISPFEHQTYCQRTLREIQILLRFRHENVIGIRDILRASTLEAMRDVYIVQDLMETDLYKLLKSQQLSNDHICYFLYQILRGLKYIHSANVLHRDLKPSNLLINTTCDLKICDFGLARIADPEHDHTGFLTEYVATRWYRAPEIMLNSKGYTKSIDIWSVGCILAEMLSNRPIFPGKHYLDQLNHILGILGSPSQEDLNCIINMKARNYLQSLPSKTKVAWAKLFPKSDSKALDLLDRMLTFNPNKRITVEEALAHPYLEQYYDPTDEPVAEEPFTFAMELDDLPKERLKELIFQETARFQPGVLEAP
Mitogen-activated protein kinase; ERK1/ERK2 (Homo sapiens), sequence (P28482 whole entry, looked up): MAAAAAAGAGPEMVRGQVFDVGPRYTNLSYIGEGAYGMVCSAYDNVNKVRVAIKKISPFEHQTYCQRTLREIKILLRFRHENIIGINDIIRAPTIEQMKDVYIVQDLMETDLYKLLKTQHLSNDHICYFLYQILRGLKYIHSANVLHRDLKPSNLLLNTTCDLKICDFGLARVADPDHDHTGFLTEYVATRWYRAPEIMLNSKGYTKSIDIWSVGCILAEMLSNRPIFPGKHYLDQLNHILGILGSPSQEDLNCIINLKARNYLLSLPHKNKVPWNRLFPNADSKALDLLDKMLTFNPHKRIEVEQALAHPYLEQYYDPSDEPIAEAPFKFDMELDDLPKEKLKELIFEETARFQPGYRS

[9] = target: Signal transducer and activator of transcription 3 (Homo sapiens) (UniProt P40763); assay: Inhibition of IL6-induced STAT3 Y705 phosphorylation in human DAOY cells at 1 to 5 uM incubated for 2 hrs prior to IL6 induction measured after 30 mins by Western blot analysis; assay type: cell-based
How it was run: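 DAOY medulloblastoma cells were allowed to adhere, then serum-starved overnight. They were left untreated or pretreated with 1–5 μM compound or DMSO for 2 h, then stimulated with IL-6. Cells were harvested 30 min after stimulation. P-STAT3 (Tyr705) and STAT3 were detected by Western blot from RIPA lysates, with ECL detection.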

SJRH30 [10] = assay: Effect on total STAT3 expression in human Rh30 cells at 0.25 to 1 uM after 16 hrs by Western blot analysis; assay type: functional, cell-based
How it was run: (§4)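 RH30 cells at 60–80% confluence in 10% FBS were treated with compound or DMSO for 16 h. Whole-cell extracts were made in cold RIPA buffer with protease and phosphatase inhibitor cocktails. Extracts were run on SDS-PAGE and transferred to PVDF. Blots were probed for P-STAT3 (Tyr705) and total STAT3 with primary antibody 1:1,000 and HRP secondary 1:10000, then detected by ECL.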

[11] = target: Signal transducer and activator of transcription 3 (Homo sapiens) (UniProt P40763); assay: Inhibition of constitutive STAT3 Y705 phosphorylation in human Rh30 cells after 16 hrs by Western blot analysis; assay type: cell-based; how it was run: as §4
[12] = target: Signal transducer and activator of transcription 3 (Homo sapiens) (UniProt P40763); assay: Inhibition of constitutive STAT3 Y705 phosphorylation in human EW8 cells after 8 hrs by Western blot analysis; assay type: cell-based; how it was run: as §2
[13] = target: Signal transducer and activator of transcription 3 (Homo sapiens) (UniProt P40763); assay: Inhibition of IL6-induced STAT3 Y705 phosphorylation in human MCF7 cells at 0.25 to 1 uM incubated for 5 hrs prior to IL6 induction measured after 30 mins by Western blot analysis; assay type: cell-based
How it was run: (§5)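 MCF-7 cells, which lack persistent P-STAT3, were allowed to adhere overnight and then serum-starved overnight. They were left untreated or pretreated with compound or DMSO for 5 h, then stimulated with IL-6 at 25 ng/mL. Cells were harvested 30 min later and probed for P-STAT3 (Tyr705) and STAT3 by Western blot using RIPA lysates and ECL.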

[14] = Cytotoxicity against human Rh30 cells assessed as cell viability by MTT assay; assay type: functional, cell-based; settings: SJRH30; how it was run: as §1
MDA-MB-231 [15] = assay: Antitumor activity against human MDA-MB-231 cells xenografted in Harlan athymic nude mouse assessed as tumor growth inhibition at 5 mg/kg, ip measured for 21 days; assay type: functional, organism-based; parameters: dose 5 mg/kg; how it was run: as §3
SJRH30 [16] = assay: Effect on total STAT3 expression in human Rh30 cells at 0.5 to 2.5 uM after 16 hrs by Western blot analysis; assay type: functional, cell-based; how it was run: as §4
[17] = target: Signal transducer and activator of transcription 3 (Homo sapiens) (UniProt P40763); assay: Inhibition of IL6-induced STAT3 Y705 phosphorylation in human MCF7 cells at 0.5 to 2.5 uM incubated for 5 hrs prior to IL6 induction measured after 30 mins by Western blot analysis; assay type: cell-based; how it was run: as §5

Q: Which IC50 (U2OS) does the source give for NS(=O)(=O)c1cccc2c1C(=O)C=C(Nc1ccccc1)C2=O here?
A: The IC50 was > 5000 nM.

Q: For O=C1C(Nc2ccc3ccccc3c2)=CC2=NS(=O)(=O)c3cccc1c32, which IC50 (U2OS) is on record?
A: The IC50 was 2500 nM.

Q: With NS(=O)(=O)c1cccc2c1C(=O)c1cccc(O)c1C2=O as the compound, how does the IC50 [1] read?
A: The IC50 was 160 nM.

Q: And the IC50 (MDA-MB-231 [2])?
A: The IC50 was 160 nM.

Q: And the IC50 (PANC-1)?
A: Its IC50 is 160 nM.

Q: What about the IC50 [3] of the same compound?
A: The IC50 was 160 nM.

Q: And the IC50 (SK-BR-3)?
A: The IC50 was 160 nM.

Q: Which IC50 (U2OS) does the source give for O=C1C(Nc2ccccc2)=CC2=NS(=O)(=O)c3cccc1c32 here?
A: The IC50 was 5000 nM.

Q: Which inhibition [4] does the source give for NS(=O)(=O)c1cccc2c1C(=O)C=C(Nc1cccnc1)C2=O here?
A: Its inhibition is “inactive”.

Q: And the IC50 (U2OS)?
A: The IC50 was 500 nM.

Q: What about the inhibition [5] of the same compound?
A: Its inhibition is “Active”.

Q: And the Activity (MDA-MB-231 [6])?
A: The Activity was “Active”.

Q: And the Activity (EW8)?
A: Its Activity is “inactive”.

Q: What about the IC50 [7] of the same compound?
A: The IC50 was 1390 nM.

Q: And the inhibition [8]?
A: The inhibition was “inactive”.

Q: What about the inhibition [9] of the same compound?
A: The inhibition was “Active”.

Q: And the Activity (SJRH30 [10])?
A: The Activity was “inactive”.

Q: What about the inhibition [11] of the same compound?
A: Its inhibition is “Dose-dependent effect”.

Q: And the inhibition [12]?
A: The inhibition was “Dose-dependent effect”.

Q: What about the inhibition [13] of the same compound?
A: Its inhibition is “Active”.

Q: What about the IC50 [14] of the same compound?
A: The IC50 was 550 nM.

Q: And the TGI (MDA-MB-231 [15])?
A: Its TGI is “Active”.

Q: Which Activity (SJRH30 [16]) does the source give for O=C1C(Nc2ccc([N+](=O)[O-])cc2Cl)=CC2=NS(=O)(=O)c3cccc1c32 here?
A: The Activity was “inactive”.

Q: What about the IC50 (U2OS) of the same compound?
A: Its IC50 is 1390 nM.

Q: And the inhibition [17]?
A: Its inhibition is “Active”.

Q: And the IC50 [7]?
A: The IC50 was 2560 nM.

Q: And the inhibition [11]?
A: Its inhibition is “Dose-dependent effect”.

Q: What about the IC50 [14] of the same compound?
A: The IC50 was 1140 nM.
